The structures appear in SMILES notation.

The series can be described thus: Toxicity liver stage against HepG2, at 10uM. Details: test concentration 10 uM, cell line HepG2-A16-CD81EGFP. Particulars: human, HepG2-A16-CD81EGFP cells; read-out: INHIBITION
The series is classed as cell-based. The method, boiled down: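 Uninfected HepG2-A16-CD81EGFP cells, 3 × 10^3 per well, 1536-well, plated on prespotted compound at 10 μM final, parasite-free screening media added to match infected plates; puromycin 10 μM positive, DMSO 0.5% negative; run in parallel with 48 h PbLuc assay at 37 °C, 5% CO2; viability by CellTiter-Glo luminescence, normalized to controls.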
`CN(C)C(=O)c1cccnc1SCc1ccccc1C#N`: the cytotoxicity at 10 µM amounted to 2.02%.

Take `CC[C@H]1N(Cc2ccco2)CCC[C@]12CCC(=O)N2C`: the cytotoxicity at 10 µM is 4.23%.

For `CO[C@H]1CN(C(=O)c2ccc3c(c2)OCO3)[C@@H]2COC[C@H]12`, the cytotoxicity at 10 µM was -142%.

On to `Cc1oncc1C(=O)N1CCC2(CCN(Cc3cccc(F)c3)C2=O)C1` (configuration not stated), for which the cytotoxicity at 10 µM was -142%.

For `CCOC(=O)CSc1ccc(-c2nc(CC)no2)cn1`, the cytotoxicity at 10 µM was -17.1%.

Take `COc1ccc(-c2cc(=O)n3c(n2)CCCCC3)cc1`: the cytotoxicity at 10 µM was -14.1%.

For the molecule `CC(=O)N1CCC2(CC1)C(=O)N(CC1CC1)c1ccccc12`, the cytotoxicity at 10 µM turned out to be 11.2%.

With `CN(C(=O)c1ccncc1)c1nnc(C2CCOC2)s1` (configuration not stated), the cytotoxicity at 10 µM was found to be 3.57%.

In the case of `CCCC(=O)NCCc1nc(N(C)C)ncc1-c1ccncc1`, the cytotoxicity at 10 µM came out at 2.92%.

`COCCNCc1cc2ccc(C)c(C)c2[nH]c1=O`: the cytotoxicity at 10 µM came to 5.13%.

As to `CN(C)CC(=O)N1CCCC1c1ccccn1` (configuration not stated), the cytotoxicity at 10 µM is 4.38%.

Take `CNc1cc(C2CN(Cc3cccnc3NC)CCO2)nc(C)n1` (configuration not stated): the cytotoxicity at 10 µM came to 2.93%.

For the molecule `CCCn1nc(C)c(C(=O)N[C@@H]2CC[C@@H](N3CCCC3)[C@@H]2O)c1C`, the cytotoxicity at 10 µM was -4.79%.

On to `Cc1cc(C)n(CC(=O)N2CCC(c3cc4cccnc4[nH]3)CC2)n1`, for which the cytotoxicity at 10 µM was 16.8%.

Regarding `FC(F)(F)c1cc(C2CCNCC2)nc(-c2ccsc2)n1`, the cytotoxicity at 10 µM is 8.6%.

Turning to `CCCC(=O)N1CCC(c2cc3cccnc3c(O)n2)CC1`, the cytotoxicity at 10 µM was -3.63%.

`CC1(C2CCN(CC(N)=O)CC2)CN(Cc2ccccc2)C(=O)O1` (configuration not stated): the cytotoxicity at 10 µM is -23.4%.

Take `NC(=O)C1CCN(C(=O)CCn2c(C(F)(F)F)cc3cccnc32)CC1`: the cytotoxicity at 10 µM was -23.7%.

For the molecule `CN(C)CCN(C)C(=O)c1ccccc1-n1cc(CN(C)C)cn1`, the cytotoxicity at 10 µM is -13.7%.

As for `O=C(c1cccnc1)N1CCC(c2nc(O)cc(-c3ccncc3)n2)C1` (configuration not stated), the cytotoxicity at 10 µM is -20.8%.

On to `O=C(Cn1ccnc1)N1C[C@@H]2CC[C@H](Oc3cccc(F)c3)[C@@H]2C1`, for which the cytotoxicity at 10 µM is -18%.

In the case of `CCn1cc(CN2CCc3nc(-c4ccccn4)nc(O)c3C2)cn1`, the cytotoxicity at 10 µM is -2.25%.

For `Cc1nc(C)n(CC2CCCN2c2ccnc(-c3ccccc3)n2)n1` (configuration not stated), the cytotoxicity at 10 µM amounted to 9.69%.

In the case of `Cc1occc1C(=O)NCC(=O)N1CCC(COc2ccccc2)CC1`, the cytotoxicity at 10 µM is 12.2%.

As to `CC(C(=O)N(C)Cc1ccc(Br)o1)n1cccn1` (configuration not stated), the cytotoxicity at 10 µM was 4.9%.

`CS(=O)(=O)NCc1ccc2c(c1)CCC2`: the cytotoxicity at 10 µM is -1.9%.

On to `COCCn1cc(C(=O)NCCS(N)(=O)=O)c2ccccc21`, for which the cytotoxicity at 10 µM worked out at 7.01%.

On to `CC(=O)NCCNC(=O)NCC1Cc2ccccc2O1` (configuration not stated), for which the cytotoxicity at 10 µM was -1.83%.

On to `Cc1nc(C)c(C(C)NCc2c(C(C)C)nn(C)c2N(C)C)s1` (configuration not stated), for which the cytotoxicity at 10 µM is -8.53%.

Consider `FC(F)(F)c1csc(N2CCN(Cc3ccccn3)CC2)n1`, for which the cytotoxicity at 10 µM was determined as 4.25%.

For `CC(O)CN1CCN(Cc2coc(-c3ccccc3)n2)CC1` (configuration not stated), the cytotoxicity at 10 µM is -5.93%.

With `Cc1cc(C(=O)NCCC(=O)N2CCCc3ccccc32)no1`, the cytotoxicity at 10 µM came to 2.29%.

`COc1cc(CNC(=O)c2cc(S(C)(=O)=O)ccc2C)ccn1`: the cytotoxicity at 10 µM was -1.65%.

Consider `Cc1noc(CSc2ccc(C(F)(F)F)cn2)n1`, for which the cytotoxicity at 10 µM was -12.5%.

Consider `CC(C)C(C(=O)NC1CC1)n1cnc2cc(F)c(F)cc21` (configuration not stated), for which the cytotoxicity at 10 µM is 15.3%.

Take `Cc1cccc(NC(=O)[C@@H]2CCCN2Cc2nc3ccccc3o2)n1`: the cytotoxicity at 10 µM is -4.61%.

For the molecule `COCc1ccc(C(=O)N2CCOCC2c2ccc(C)o2)cc1` (configuration not stated), the cytotoxicity at 10 µM is -5.48%.

As for `N#Cc1ncn(CCC(=O)Nc2ccc(F)c(F)c2)n1`, the cytotoxicity at 10 µM is -147%.

For the molecule `CCCc1nc(C)c(C(=O)Nc2cccc(C)n2)s1`, the cytotoxicity at 10 µM is -40.8%.

`Cc1nc2ccc(C(=O)N3CCn4c(C)nnc4C3)cc2nc1C`: the cytotoxicity at 10 µM is -6.2%.

As for `Cc1ccc(OCCC(=O)NCCCN2CCCC2=O)c(C)c1`, the cytotoxicity at 10 µM was -1.08%.

With `Cc1ncncc1C(=O)N1CCCN(Cc2cnn(C(C)C)c2)CC1`, the cytotoxicity at 10 µM was 0.814%.

On to `Cn1c(C2CC2)nc2c1CCN(CCc1ccccn1)C2`, for which the cytotoxicity at 10 µM turned out to be 4.59%.

On to `CCc1noc(CC)c1CC(=O)N1CCN(C(=O)C2CCCC2)CC1`, for which the cytotoxicity at 10 µM is -4.78%.

`CCOC(C)c1nc(Cn2cc(C)cn2)cs1` (configuration not stated): the cytotoxicity at 10 µM stood at 5.52%.

On to `CC(C)OCCSCCn1nc2ccccn2c1=O`, for which the cytotoxicity at 10 µM is 3.36%.

With `CC(C)N(C)C(=O)CSCc1ccc(S(=O)(=O)N(C)C)o1`, the cytotoxicity at 10 µM was 19.1%.

`Cn1ccnc1CNCCNc1ncc(Cl)cc1Cl`: the cytotoxicity at 10 µM was found to be 0.321%.

With `CC1CCN(CC(O)CNc2ccccn2)CC1` (configuration not stated), the cytotoxicity at 10 µM was 11.4%.

On to `O=C(c1cccs1)N1CCN(C(=O)c2ncoc2-c2ccco2)CC1`, for which the cytotoxicity at 10 µM was 3.82%.

For the molecule `CCCS(=O)(=O)NCCc1ncc(CC)s1`, the cytotoxicity at 10 µM was -1.56%.

Regarding `Cc1nc(C)n(CC2CCCCN2CC(=O)Nc2nncs2)n1` (configuration not stated), the cytotoxicity at 10 µM was found to be 4.62%.

In the case of `CCOCC(O)CN1CCN(C(=O)c2ccnc(N(C)C)c2)CC1` (configuration not stated), the cytotoxicity at 10 µM was -3.47%.

`CN(Cc1ccc(F)cc1)C(=O)Cn1nc(-c2ccc(F)cc2)oc1=O`: the cytotoxicity at 10 µM amounted to 8.68%.

Take `O=C(CCNC(=O)c1ccccc1)Nc1ccncc1`: the cytotoxicity at 10 µM was -2.36%.

`Cc1cc(NC(=O)N2CCN(c3nc(C)c(C)s3)CC2)no1`: the cytotoxicity at 10 µM was 3.04%.

`O=C(NCC1CC2(CO1)CN(c1nncs1)C2)C1CCC1` (configuration not stated): the cytotoxicity at 10 µM is -103%.

As for `CN1CCN(S(=O)(=O)c2ccc(C(=O)N3CC[C@@H](O)C3)cc2)CC1=O`, the cytotoxicity at 10 µM was 2.7%.

As to `Cc1ccccc1SC1CCN(C(=O)C2CNCC(=O)N2)CC1` (configuration not stated), the cytotoxicity at 10 µM was -3.81%.

Turning to `COc1cc(OC)cc(C2CC(=O)Nc3c2nc2n3CCCC2)c1` (configuration not stated), the cytotoxicity at 10 µM is -3.99%.

Regarding `CC(C)(O)CCc1cccc(C(=O)N2CCC[C@H]2CN2CCCC2)c1`, the cytotoxicity at 10 µM was -1.13%.

As to `O=C(c1ccc(-n2cnnc2)cc1Cl)N1CCCC(O)(CO)CC1` (configuration not stated), the cytotoxicity at 10 µM is -3.59%.

In the case of `CN(Cc1ccsc1)C(=O)C1CCC(=O)N(Cc2ccccn2)C1` (configuration not stated), the cytotoxicity at 10 µM is 0.0228%.

On to `CNCC(=O)NC1CC(C)(C)Cc2nc(C(C)(C)C)ncc21` (configuration not stated), for which the cytotoxicity at 10 µM is 10.2%.

In the case of `O=C(CCN1CCOCC1)NC1CCCN(CC2CCCCC2)C1` (configuration not stated), the cytotoxicity at 10 µM amounted to 1.64%.

With `Cc1nn(C)c2nc(NC(C)c3nnn[nH]3)sc12` (configuration not stated), the cytotoxicity at 10 µM is -0.909%.

For the molecule `COc1cccc(OC)c1-c1c[nH]c(C)n1`, the cytotoxicity at 10 µM was -1.57%.

In the case of `COCc1nc(CNC2CSCCSC2)no1`, the cytotoxicity at 10 µM was determined as 8.33%.

On to `Cc1nc(NCCSc2cnn[nH]2)c2c(C)noc2n1`, for which the cytotoxicity at 10 µM is -3.21%.

On to `O[C@@]1(CNCC2(Cn3cccn3)CC2)CCCN2CCCC[C@@H]21`, for which the cytotoxicity at 10 µM amounted to 4.13%.

As to `CCCC(=O)N1CCCC(Cn2cc(-c3ccc(F)cc3)nn2)C1` (configuration not stated), the cytotoxicity at 10 µM amounted to 7.88%.

Turning to `CN(CC1CCCCO1)S(=O)(=O)c1cccc(C(=O)N2CCOCC2)c1` (configuration not stated), the cytotoxicity at 10 µM was -12.4%.

As for `COc1cccc2c(=O)n(Cc3nc(C)cc(O)n3)cnc12`, the cytotoxicity at 10 µM came out at 9.49%.

In the case of `CN(Cc1n[nH]c(=O)n1Cc1ccccc1F)S(C)(=O)=O`, the cytotoxicity at 10 µM is -4.98%.

For `CC(C)CCC(=O)N1CCCC2(CCN(Cc3ccccc3C#N)C2)C1` (configuration not stated), the cytotoxicity at 10 µM stood at 0.129%.

As to `Cc1ccc2nc(C3CCCN3C(=O)c3cc(=O)[nH]c(=O)[nH]3)[nH]c2c1` (configuration not stated), the cytotoxicity at 10 µM was determined as 18.7%.

As to `c1ccc(CCCN2CCCC(Nc3cnc4ccccc4n3)C2)cc1` (configuration not stated), the cytotoxicity at 10 µM is 1.34%.

For `CCNC(=O)N1CCCC(C(=O)c2cccc(OC(C)C)c2)C1` (configuration not stated), the cytotoxicity at 10 µM turned out to be 8.62%.

Take `O=C(CCc1cc(O)no1)N1CCCC(COc2ccc(F)cc2)C1` (configuration not stated): the cytotoxicity at 10 µM turned out to be 2.47%.

Consider `CC(C)c1ncc(CN2C[C@@H](CN3CCC(CO)CC3)[C@@H](CO)C2)cn1`, for which the cytotoxicity at 10 µM worked out at 20%.

Take `CCC(=O)N1CC[C@@H](c2ccc3ccccc3c2)[C@H](O)C1`: the cytotoxicity at 10 µM is -11.4%.

Consider `O=C(NCCc1ccccn1)Nc1cc(C(F)(F)F)c[nH]c1=O`, for which the cytotoxicity at 10 µM was -6.78%.

Consider `Cc1ccc(O)c(C(=O)N2CCOCC2c2c(C)n[nH]c2C)c1` (configuration not stated), for which the cytotoxicity at 10 µM is -10.8%.

For the molecule `Cc1nc(C)n(C2CCCN(C(=O)c3cncnc3C)C2)n1` (configuration not stated), the cytotoxicity at 10 µM is -2.48%.

In the case of `CC(C)c1nnc2n1CCN(C(=O)Cc1csc(C(C)(C)C)n1)C2`, the cytotoxicity at 10 µM is -4.54%.

As for `COc1ccccc1C(O)CNC(=O)NCc1cccnc1OC` (configuration not stated), the cytotoxicity at 10 µM was -4.48%.

In the case of `Fc1ccccc1CN(CCCn1ccnc1)CC1CCOC1` (configuration not stated), the cytotoxicity at 10 µM worked out at 8.68%.

As to `COc1ccc(C[C@H]2CNCC[C@H]2OC)cc1`, the cytotoxicity at 10 µM was determined as 1.76%.

`O=C(CN1CCN(CC(O)C2CC2)CC1)NCc1ccc(F)cc1` (configuration not stated): the cytotoxicity at 10 µM is -0.084%.

Turning to `Cc1cccc(CN2CCC3(CC2)NC(=O)C[C@H]3c2cnn(C)c2)n1`, the cytotoxicity at 10 µM came to 4.53%.

In the case of `Cc1ccc2c(n1)N(C)CCN(C(=O)NC1CC1)C2`, the cytotoxicity at 10 µM came out at 1.36%.

For `O=C(C1CCC2(CCN(CC3CC3)CC2)O1)N1CCCC1` (configuration not stated), the cytotoxicity at 10 µM was 1.58%.

In the case of `Cc1cccc(CN2C[C@@H]3CN(C(=O)c4cnoc4C)C[C@@H]3C2=O)n1`, the cytotoxicity at 10 µM was determined as 5.71%.

For the molecule `O=C1[C@H]2CN(C3CCOCC3)C[C@H]2CN1Cc1cccc(F)c1`, the cytotoxicity at 10 µM was -117%.

For the molecule `O=C1CC(c2ccncc2)C2(CCN(Cc3ccc(F)cc3)CC2)N1` (configuration not stated), the cytotoxicity at 10 µM was 1.35%.

Turning to `CC(C)N1CCc2[nH]nc(C(=O)N3CCN(C)CC3)c2C1`, the cytotoxicity at 10 µM is -3.75%.

On to `CNC(=O)[C@H]1C[C@H]2CN(Cc3ccccc3)C[C@@H]1O2`, for which the cytotoxicity at 10 µM amounted to 8.84%.

The record behind these values is ChEMBL document CHEMBL4513216, “Probing the Open Global Health Chemical Diversity Library for Multistage-Active Starting Points for Next-Generation Antimalarials” (ACS Infect Dis, 2020).
